Results published in ChEMBL document CHEMBL1136442, “New anti-malarial peroxides with in vivo potency derived from spongean metabolites” (Bioorg Med Chem Lett, 2003).

Experiments:
Mus musculus [1] = assay: Survival days of the treated animal to that of control animal at a dose of 10 mg/kg; type: functional
[2] = Selectivity index was determined; type: functional
Mus musculus [3] = assay: In vivo anti-malarial activity against Plasmodium berghei
Plasmodium falciparum = assay: In vitro anti-malarial activity against Plasmodium falciparum; type: functional, organism-based
Outline: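 FCR3 strain (cycloguanil-resistant, Gambia) was sorbitol-synchronized and plated at ring stage (0.55% parasitemia, 2% hematocrit). Compound was added from DMSO stock diluted in complete medium (1% DMSO final). After 48 h at 37 °C, proliferation was scored on Giemsa smears, 10,000 erythrocytes per film, in triplicate. Quinine was the reference.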

KB 3-1 = assay: In vitro antimalarial activity against KB 3-1; type: functional, cell-based; conditions: Homo sapiens
Outline: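 Cytotoxicity was measured by colorimetric MTT assay, with mitomycin C as positive control.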

Mus musculus [4] = species: Mus musculus; assay: In vitro anti-malarial activity in mice (Mus musculus) serum after 24 hr; type: functional, organism-based

Row | SMILES | T/C (Mus musculus [1]) | Selectivity index [2] | ED50 (Mus musculus [3]) | IC50 (Plasmodium falciparum) | IC50 (KB 3-1) | IC50 (Mus musculus [4])
1 | CCCCCC1(OC)CCC(CC(=O)OC)OO1 (centres undefined) | 81 | 360 | > 30 mg/kg |  |  | 
2 | CCCCCC1(OC)CCC(CC(=O)NC)OO1 (centres undefined) | 118 | 10 |  | 0.52 µM | 5.2 µM | 
3 | CCCCCC1(OC)CCC(CC(=O)N(C)C)OO1 (centres undefined) | 95 | 13 | 13 mg/kg | 0.31 µM | 4 µM | 
4 | C[C@@H]1CC[C@H]2[C@@H](C)C(=O)O[C@@H]3O[C@@]4(C)CC[C@@H]1[C@]32OO4 [ARTEMISININ] |  |  | 5 mg/kg |  |  | 
5 | CCCCCC1(OC)CCC(CC(=O)NCCC)OO1 (centres undefined) | 138 | 39 | 9.3 mg/kg | 0.31 µM | 12 µM | 
6 | CCCCCC1(OC)CCC(CC(=O)O)OO1 (centres undefined) |  |  |  |  |  | > 1.2 µM
7 | CCCCCC1(OC)CCC(CC(=O)N(CC)CC)OO1 (centres undefined) | 118 | 27 | 20 mg/kg | 0.49 µM | 13 µM | 
8 | CCCCCC1(OC)CCC(CC(=O)NCC)OO1 (centres undefined) | 125 | 25 | 11 mg/kg | 0.54 µM | 14 µM | 
